pIC50: −log10 of the molar value. Values belong to the compound of their own block, whether it stands above or below them.
How the values were obtained:
[1] = target: T1, Cyclin-dependent kinase 2 (Homo sapiens, UniProt P24941); assay: Inhibition of human CDK2/Cyc2
[2] = target: Cyclin-dependent kinase 4/cyclin D1 (Homo sapiens, UniProt P11802); assay: Inhibition of human CDK4/CycD1; assay type: protein-complex assay
Streptomyces coelicolor [3] = assay: Inhibition of aph8-induced kanamycin phosphorylation in Streptomyces coelicolor cell lysate assessed as [32Pi] incorporation into kanamycin at 10 uM by microplate scintillation counter relative to control; parameters: scale not given: the % may be the effect or the level left
Streptomyces lividans [4] = assay: Inhibition of aph8 positive Streptomyces lividans at 80 uM after 20 hrs by paper disk method; assay type: functional; conditions: read-out: IZ
How it was run: (§1)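 Test culture was Streptomyces lividans carrying plasmid pSU23 with the aphVIII gene, whose kanamycin-inactivating activity depends on Ser/Thr kinase phosphorylation. Paper disks (7 mm) held kanamycin (5 µg/disk) plus test compound at subtoxic amounts, about half the minimal growth-inhibitory dose. Disks went on plates of log-phase cells at 28 °C for 20 h. Read-out was lysis zone diameter.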

Streptomyces lividans [5] = assay: Inhibition of aph8 positive Streptomyces lividans at 40 uM after 20 hrs by paper disk method; assay type: functional; conditions: read-out: IZ; how it was run: as §1
Streptomyces lividans [6] = assay: Inhibition of aph8 positive Streptomyces lividans at 20 uM after 20 hrs by paper disk method; assay type: functional; conditions: read-out: IZ; how it was run: as §1
Streptomyces lividans [7] = assay: Inhibition of aph8 positive Streptomyces lividans at 5 uM after 20 hrs by paper disk method; assay type: functional; conditions: read-out: IZ; how it was run: as §1
Streptomyces lividans [8] = assay: Inhibition of aph8 positive Streptomyces lividans at 10 uM after 20 hrs by paper disk method; assay type: functional; conditions: read-out: IZ; how it was run: as §1
Streptomyces coelicolor [9] = assay: Inhibition of aph8 phosphorylation in Streptomyces coelicolor cell lysate assessed as [32Pi] incorporation into aph8 at 500 nM by microplate scintillation counter relative to control; parameters: scale not given: the % may be the effect or the level left
How it was run: (§2)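 Radiometric in vitro assay of actinobacterial protein kinases. Kinases incubated under standard conditions with [γ-³²P]ATP and aphVIII as substrate, with or without modulators or inhibitors. Read-out was incorporation of the γ-phosphoryl residue into aphVIII.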

Streptomyces lividans [10] = assay: Inhibition of aph8 positive Streptomyces lividans at 50 uM after 20 hrs by paper disk method; assay type: functional; conditions: read-out: IZ; how it was run: as §1
Streptomyces lividans [11] = assay: Inhibition of aph8 positive Streptomyces lividans at 200 uM after 20 hrs by paper disk method; assay type: functional; conditions: read-out: IZ; how it was run: as §1
Streptomyces coelicolor [12] = assay: Inhibition of Ca(2+))/phosphatidylserine/diacylglycerol-dependent aph8 phosphorylation in Streptomyces coelicolor cell lysate assessed as [32Pi] incorporation into aph8 at 500 nM by microplate scintillation counter relative to control; parameters: scale not given: the % may be the effect or the level left; how it was run: as §2
Streptomyces lividans [13] = assay: Inhibition of aph8 positive Streptomyces lividans at 25 uM after 20 hrs by paper disk method; assay type: functional; conditions: read-out: IZ; how it was run: as §1
Streptomyces lividans [14] = assay: Inhibition of aph8 positive Streptomyces lividans at 100 uM after 20 hrs by paper disk method; assay type: functional; conditions: read-out: IZ; how it was run: as §1
Streptomyces lividans [15] = assay: Inhibition of aph8 positive Streptomyces lividans at 400 uM after 20 hrs by paper disk method; assay type: functional; conditions: read-out: IZ; how it was run: as §1
[16] = target: T2, NUAK family SNF1-like kinase 1 (Homo sapiens, UniProt O60285); assay: Inhibition of human ARK5
T2 sequence (O60285 whole entry): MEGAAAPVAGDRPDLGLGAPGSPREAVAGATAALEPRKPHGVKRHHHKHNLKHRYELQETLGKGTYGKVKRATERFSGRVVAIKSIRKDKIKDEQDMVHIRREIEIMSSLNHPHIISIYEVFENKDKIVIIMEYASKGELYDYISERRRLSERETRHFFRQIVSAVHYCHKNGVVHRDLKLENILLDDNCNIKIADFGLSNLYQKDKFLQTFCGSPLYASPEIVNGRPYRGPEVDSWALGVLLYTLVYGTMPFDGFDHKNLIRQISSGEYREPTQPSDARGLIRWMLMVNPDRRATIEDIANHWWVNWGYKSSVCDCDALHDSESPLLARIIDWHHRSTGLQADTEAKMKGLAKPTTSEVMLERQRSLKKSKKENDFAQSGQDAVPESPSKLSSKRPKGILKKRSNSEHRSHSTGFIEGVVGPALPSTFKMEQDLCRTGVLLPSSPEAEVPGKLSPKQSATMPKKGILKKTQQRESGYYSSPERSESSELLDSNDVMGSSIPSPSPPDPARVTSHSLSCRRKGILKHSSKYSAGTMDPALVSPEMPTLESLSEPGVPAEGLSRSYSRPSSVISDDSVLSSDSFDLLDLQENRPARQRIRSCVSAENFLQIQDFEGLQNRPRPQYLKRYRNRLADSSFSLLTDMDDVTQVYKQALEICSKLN

[17] = target: Serine/threonine-protein kinase B-raf (Homo sapiens, UniProt P15056, V600E); assay: Inhibition of human B-RAF-V600E mutant
Ephrin type-B receptor 4 = target: T3, Ephrin type-B receptor 4 (Homo sapiens, UniProt P54760); assay: Inhibition of human EPHB4
T3 sequence (P54760 whole entry): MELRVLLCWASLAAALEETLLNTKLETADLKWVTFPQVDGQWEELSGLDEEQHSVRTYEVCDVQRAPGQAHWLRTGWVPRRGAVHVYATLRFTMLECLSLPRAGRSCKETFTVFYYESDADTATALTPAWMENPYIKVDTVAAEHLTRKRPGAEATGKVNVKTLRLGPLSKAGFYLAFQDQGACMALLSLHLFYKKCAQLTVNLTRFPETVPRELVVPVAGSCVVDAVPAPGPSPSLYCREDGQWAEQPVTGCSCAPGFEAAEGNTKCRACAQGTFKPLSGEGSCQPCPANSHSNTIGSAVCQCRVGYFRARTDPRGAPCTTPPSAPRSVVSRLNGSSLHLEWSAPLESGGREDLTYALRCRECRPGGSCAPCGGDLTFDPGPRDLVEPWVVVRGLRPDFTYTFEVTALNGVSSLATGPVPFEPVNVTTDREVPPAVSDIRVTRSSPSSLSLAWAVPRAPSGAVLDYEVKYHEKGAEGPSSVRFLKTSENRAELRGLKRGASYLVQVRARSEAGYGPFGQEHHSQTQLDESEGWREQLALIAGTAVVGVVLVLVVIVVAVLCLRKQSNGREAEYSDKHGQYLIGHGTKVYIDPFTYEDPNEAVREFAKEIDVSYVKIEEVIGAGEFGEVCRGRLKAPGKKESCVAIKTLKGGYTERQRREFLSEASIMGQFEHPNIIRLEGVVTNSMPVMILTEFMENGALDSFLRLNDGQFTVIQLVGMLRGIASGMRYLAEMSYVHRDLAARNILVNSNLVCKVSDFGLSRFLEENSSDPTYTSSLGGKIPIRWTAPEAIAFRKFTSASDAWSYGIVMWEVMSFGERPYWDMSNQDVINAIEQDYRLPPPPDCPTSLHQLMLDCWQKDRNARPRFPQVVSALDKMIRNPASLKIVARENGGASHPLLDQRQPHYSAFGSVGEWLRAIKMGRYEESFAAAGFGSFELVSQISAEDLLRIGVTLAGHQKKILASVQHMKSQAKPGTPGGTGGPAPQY

Insulin receptor = Insulin receptor (Homo sapiens, UniProt P06213); assay: Inhibition of human INSR
[18] = target: Platelet-derived growth factor receptor beta (Homo sapiens, UniProt P09619); assay: Inhibition of human PDGFRbeta
[19] = target: Hepatocyte growth factor receptor (Homo sapiens, UniProt P08581); assay: Inhibition of human MET
[20] = target: T1, Cyclin-dependent kinase 2; assay: Inhibition of human CDK2/CycA
[21] = target: Epidermal growth factor receptor (Homo sapiens, UniProt P00533); assay: Inhibition of human EGFR
Streptomyces coelicolor [22] = assay: Inhibition of Ca(2+)/Calmodulin-dependent aph8 phosphorylation in Streptomyces coelicolor cell lysate assessed as [32Pi] incorporation into aph8 at 500 nM by microplate scintillation counter relative to control; parameters: scale not given: the % may be the effect or the level left; how it was run: as §2
[23] = target: Serine/threonine-protein kinase PLK1 (Homo sapiens, UniProt P53350); assay: Inhibition of human PLK1
Focal adhesion kinase 1 = Focal adhesion kinase 1 (Homo sapiens, UniProt Q05397); assay: Inhibition of human FAK
[24] = target: RAC-alpha serine/threonine-protein kinase (Homo sapiens, UniProt P31749); assay: Inhibition of human AKT1
[25] = target: Receptor tyrosine-protein kinase erbB-2 (Homo sapiens, UniProt P04626); assay: Inhibition of human ERBB2
[26] = target: Insulin-like growth factor 1 receptor (Homo sapiens, UniProt P08069); assay: Inhibition of human IGF1R
[27] = target: Proto-oncogene tyrosine-protein kinase Src (Homo sapiens, UniProt P12931); assay: Inhibition of human SRC
[28] = target: Vascular endothelial growth factor receptor 2 (Homo sapiens, UniProt P35968); assay: Inhibition of human VEGFR2

Chain of Cyclin-dependent kinase 4/cyclin D1 (P11802 whole entry): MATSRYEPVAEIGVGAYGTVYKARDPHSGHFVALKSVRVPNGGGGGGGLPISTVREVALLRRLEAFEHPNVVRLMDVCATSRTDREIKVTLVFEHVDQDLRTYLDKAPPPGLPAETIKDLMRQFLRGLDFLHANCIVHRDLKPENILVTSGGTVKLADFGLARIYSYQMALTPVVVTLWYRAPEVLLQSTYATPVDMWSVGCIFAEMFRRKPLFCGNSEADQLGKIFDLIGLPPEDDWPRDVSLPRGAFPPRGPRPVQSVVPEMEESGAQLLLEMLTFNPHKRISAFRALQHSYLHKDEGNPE
Chain of Cyclin-dependent kinase 4/cyclin D1 (P24385 whole entry, further chain): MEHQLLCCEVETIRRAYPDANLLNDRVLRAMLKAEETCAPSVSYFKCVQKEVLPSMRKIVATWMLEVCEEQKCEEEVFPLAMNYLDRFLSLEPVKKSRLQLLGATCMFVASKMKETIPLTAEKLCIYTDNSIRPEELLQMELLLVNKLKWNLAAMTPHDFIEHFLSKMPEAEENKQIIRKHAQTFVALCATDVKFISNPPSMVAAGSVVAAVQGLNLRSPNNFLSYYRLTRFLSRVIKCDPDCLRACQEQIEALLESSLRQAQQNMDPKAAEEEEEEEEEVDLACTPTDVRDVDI
Chain of Insulin receptor (P06213 28-758 limits assumed): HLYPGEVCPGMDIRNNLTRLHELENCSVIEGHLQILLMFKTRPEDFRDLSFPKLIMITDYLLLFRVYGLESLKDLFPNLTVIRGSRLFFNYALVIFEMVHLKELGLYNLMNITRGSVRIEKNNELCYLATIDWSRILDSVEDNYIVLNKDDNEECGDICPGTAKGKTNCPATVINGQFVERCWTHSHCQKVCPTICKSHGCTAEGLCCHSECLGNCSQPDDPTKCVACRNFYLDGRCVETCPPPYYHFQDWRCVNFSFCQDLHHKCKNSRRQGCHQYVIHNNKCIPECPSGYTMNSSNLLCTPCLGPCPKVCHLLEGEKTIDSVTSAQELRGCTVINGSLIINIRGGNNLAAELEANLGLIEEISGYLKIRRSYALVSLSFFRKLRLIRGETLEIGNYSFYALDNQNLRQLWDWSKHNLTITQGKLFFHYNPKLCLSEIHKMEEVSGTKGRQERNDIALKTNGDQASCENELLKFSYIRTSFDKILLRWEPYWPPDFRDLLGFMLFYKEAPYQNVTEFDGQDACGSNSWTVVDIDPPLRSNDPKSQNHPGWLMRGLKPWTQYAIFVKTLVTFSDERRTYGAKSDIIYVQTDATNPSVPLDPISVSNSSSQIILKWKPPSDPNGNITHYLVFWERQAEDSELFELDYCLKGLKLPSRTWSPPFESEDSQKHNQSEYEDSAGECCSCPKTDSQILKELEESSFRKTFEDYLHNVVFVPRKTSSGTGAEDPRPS
Chain of Insulin receptor (P06213 763-1382 limits assumed): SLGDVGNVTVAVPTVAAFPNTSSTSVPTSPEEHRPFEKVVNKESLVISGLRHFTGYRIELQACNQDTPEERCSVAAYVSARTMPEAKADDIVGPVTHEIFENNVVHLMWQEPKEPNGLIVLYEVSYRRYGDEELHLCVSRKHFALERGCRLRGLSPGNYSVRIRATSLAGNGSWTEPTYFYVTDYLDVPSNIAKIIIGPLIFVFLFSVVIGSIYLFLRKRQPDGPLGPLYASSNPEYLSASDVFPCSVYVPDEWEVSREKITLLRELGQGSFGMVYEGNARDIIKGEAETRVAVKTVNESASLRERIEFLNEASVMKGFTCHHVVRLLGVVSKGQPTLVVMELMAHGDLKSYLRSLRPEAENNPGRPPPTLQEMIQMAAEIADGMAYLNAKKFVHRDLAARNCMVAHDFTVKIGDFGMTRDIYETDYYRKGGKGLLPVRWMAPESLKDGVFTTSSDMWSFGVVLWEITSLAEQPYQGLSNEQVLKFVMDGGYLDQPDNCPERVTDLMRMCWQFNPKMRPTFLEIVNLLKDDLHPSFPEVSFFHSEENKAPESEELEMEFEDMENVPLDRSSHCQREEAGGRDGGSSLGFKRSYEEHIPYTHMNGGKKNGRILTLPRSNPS
Chain of Hepatocyte growth factor receptor (P08581 whole entry): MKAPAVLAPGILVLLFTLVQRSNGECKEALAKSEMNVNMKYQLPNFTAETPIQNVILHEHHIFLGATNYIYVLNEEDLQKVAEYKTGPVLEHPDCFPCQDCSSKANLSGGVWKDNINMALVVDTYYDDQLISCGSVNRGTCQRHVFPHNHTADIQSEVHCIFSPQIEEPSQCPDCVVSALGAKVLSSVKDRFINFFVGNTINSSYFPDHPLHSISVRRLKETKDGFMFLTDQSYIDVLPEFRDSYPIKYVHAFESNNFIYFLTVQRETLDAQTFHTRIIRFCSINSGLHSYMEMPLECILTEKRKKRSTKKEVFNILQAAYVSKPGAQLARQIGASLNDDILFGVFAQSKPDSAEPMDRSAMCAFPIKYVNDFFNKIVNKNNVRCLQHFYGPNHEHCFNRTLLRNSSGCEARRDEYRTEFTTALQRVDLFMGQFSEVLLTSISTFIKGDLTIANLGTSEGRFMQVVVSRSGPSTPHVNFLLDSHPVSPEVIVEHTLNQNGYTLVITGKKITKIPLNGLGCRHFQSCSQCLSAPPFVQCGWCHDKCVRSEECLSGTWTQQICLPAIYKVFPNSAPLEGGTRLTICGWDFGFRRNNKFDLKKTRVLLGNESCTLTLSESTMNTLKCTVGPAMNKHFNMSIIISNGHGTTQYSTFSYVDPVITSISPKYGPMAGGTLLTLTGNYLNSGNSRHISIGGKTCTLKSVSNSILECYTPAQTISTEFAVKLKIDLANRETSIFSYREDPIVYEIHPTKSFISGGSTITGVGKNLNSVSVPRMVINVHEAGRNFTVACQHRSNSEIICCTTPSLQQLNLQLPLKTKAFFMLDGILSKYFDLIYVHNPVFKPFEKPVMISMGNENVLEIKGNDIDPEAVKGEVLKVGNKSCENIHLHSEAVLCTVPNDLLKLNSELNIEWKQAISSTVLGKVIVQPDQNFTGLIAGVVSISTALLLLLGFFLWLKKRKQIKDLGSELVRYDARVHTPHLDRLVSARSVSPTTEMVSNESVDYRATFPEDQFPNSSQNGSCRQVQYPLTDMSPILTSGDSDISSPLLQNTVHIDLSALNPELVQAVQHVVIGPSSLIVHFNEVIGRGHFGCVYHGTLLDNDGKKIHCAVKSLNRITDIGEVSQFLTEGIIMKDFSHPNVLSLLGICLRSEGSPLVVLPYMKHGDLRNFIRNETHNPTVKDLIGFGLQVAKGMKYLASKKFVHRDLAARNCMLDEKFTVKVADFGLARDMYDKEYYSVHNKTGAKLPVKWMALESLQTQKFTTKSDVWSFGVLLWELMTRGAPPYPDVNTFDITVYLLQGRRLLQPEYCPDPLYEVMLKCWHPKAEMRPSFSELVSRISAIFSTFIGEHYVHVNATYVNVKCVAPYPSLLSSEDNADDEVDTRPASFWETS
Chain of Platelet-derived growth factor receptor beta (P09619 whole entry): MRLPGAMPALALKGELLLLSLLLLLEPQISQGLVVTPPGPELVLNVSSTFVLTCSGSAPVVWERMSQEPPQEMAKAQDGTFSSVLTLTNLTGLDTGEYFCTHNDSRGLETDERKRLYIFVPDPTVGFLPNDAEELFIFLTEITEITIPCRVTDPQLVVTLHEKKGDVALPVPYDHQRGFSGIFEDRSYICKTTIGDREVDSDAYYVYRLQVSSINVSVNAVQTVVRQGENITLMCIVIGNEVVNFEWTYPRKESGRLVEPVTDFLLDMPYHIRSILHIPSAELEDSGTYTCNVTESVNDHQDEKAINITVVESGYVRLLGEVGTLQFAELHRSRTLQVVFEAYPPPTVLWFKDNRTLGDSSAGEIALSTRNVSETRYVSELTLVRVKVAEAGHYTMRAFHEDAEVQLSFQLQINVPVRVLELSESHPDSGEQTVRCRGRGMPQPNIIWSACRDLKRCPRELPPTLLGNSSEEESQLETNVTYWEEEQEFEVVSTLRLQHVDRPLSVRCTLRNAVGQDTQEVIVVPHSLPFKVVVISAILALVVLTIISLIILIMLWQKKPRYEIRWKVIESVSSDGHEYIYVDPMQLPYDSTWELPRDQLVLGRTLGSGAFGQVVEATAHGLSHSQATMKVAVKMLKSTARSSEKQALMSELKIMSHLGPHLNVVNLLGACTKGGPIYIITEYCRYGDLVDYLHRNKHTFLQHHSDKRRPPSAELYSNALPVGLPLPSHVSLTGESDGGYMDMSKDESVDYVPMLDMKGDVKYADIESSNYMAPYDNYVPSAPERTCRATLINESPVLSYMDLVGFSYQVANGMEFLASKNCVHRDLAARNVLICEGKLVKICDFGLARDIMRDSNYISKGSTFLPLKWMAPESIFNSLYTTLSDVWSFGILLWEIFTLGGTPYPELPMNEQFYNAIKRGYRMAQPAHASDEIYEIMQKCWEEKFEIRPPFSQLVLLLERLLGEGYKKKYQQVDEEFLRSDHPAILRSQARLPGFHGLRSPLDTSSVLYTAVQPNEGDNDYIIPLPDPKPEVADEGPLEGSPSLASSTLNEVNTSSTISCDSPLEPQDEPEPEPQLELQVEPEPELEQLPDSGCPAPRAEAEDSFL
Chain of Serine/threonine-protein kinase PLK1 (P53350 whole entry): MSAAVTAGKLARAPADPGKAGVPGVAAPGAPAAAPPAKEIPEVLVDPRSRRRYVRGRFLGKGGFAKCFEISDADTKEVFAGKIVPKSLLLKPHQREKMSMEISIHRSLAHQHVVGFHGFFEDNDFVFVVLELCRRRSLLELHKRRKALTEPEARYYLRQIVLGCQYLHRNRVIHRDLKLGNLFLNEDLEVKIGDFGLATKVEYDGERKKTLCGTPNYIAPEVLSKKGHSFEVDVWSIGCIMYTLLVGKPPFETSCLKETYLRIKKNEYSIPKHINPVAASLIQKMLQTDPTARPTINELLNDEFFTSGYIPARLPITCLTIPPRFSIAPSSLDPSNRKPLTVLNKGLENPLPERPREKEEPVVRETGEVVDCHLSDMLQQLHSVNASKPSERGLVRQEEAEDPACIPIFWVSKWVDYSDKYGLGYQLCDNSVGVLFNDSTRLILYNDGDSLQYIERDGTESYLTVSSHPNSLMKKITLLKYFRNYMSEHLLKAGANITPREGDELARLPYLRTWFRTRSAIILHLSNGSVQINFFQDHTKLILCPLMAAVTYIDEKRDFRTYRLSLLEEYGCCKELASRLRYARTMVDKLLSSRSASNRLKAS

Compound: O=C(O)CN(CCOCCOCCN(CC(=O)O)CC(=O)O)CC(=O)O
Activity (Streptomyces coelicolor [9]): 94%

Compound: CCN(CC)Cc1cn2c3c(cccc13)C1Cc3ccccc3N1C1=C2C(=O)N(C)C1=O (stereo not given)
zone of inhibition at 50 µM (Streptomyces lividans [10]): 0 mm
zone of inhibition at 200 µM (Streptomyces lividans [11]): 12 mm
Activity (Streptomyces coelicolor [3]): 93%
Activity (Streptomyces coelicolor [12]): 94%
zone of inhibition at 25 µM (Streptomyces lividans [13]): 0 mm
zone of inhibition at 100 µM (Streptomyces lividans [14]): 7.5 mm
zone of inhibition at 400 µM (Streptomyces lividans [15]): 14 mm

Compound: CNC(=N)SCCCn1c(=O)c2c(c1=O)n1c3ccccc3cc1c1cccc3ccn2c31
pIC50 [16]: 5.01
pIC50 [2]: 5.21
pIC50 [17]: 5.08
pIC50 (Ephrin type-B receptor 4): 5.41
pIC50 (Insulin receptor): 5.20
pIC50 [18]: 5.17
pIC50 [19]: 5.13
pIC50 [20]: 5.20
pIC50 [21]: 5.00

Compound: CN([C@@H](Cc1ccc(OS(=O)(=O)c2cccc3cnccc23)cc1)C(=O)N1CCN(c2ccccc2)CC1)S(=O)(=O)c1cccc2cnccc12
Activity (Streptomyces coelicolor [22]): 113%

Compound: N=C(N)SCCCn1c(=O)c2c(c1=O)n1c3ccccc3cc1c1cccc3ccn2c31
pIC50 [23]: 5.00
pIC50 (Focal adhesion kinase 1): 5.36
pIC50 [2]: 5.57
pIC50 [24]: 5.05
pIC50 [17]: 5.92
pIC50 (Ephrin type-B receptor 4): 5.64
pIC50 (Insulin receptor): 5.59
pIC50 [18]: 5.38
pIC50 [19]: 5.48
pIC50 [25]: 5.11
pIC50 [26]: 5.40
pIC50 [20]: 5.44
pIC50 [27]: 5.42
pIC50 [28]: 5.39

Further lines, with some results ahead:

pIC50 [1]: 5.37
Compound: N=C(N)SCCCN1C(=O)C2=C(C1=O)n1ccc3cccc(c31)C1Cc3ccccc3N21 (stereo not given)

pIC50 [2]: 5.16
Compound: C=CCNC(=N)SCCCN1C(=O)C2=C(C1=O)n1ccc3cccc(c31)C1Cc3ccccc3N21 (stereo not given)

Activity (Streptomyces coelicolor [3]): 94%
Compound: CCN(CC)CCCN1C(=O)C2=C(C1=O)n1ccc3cccc(c31)C1Cc3ccccc3N21 (stereo not given)
zone of inhibition at 80 µM (Streptomyces lividans [4]): 11 mm
zone of inhibition at 40 µM (Streptomyces lividans [5]): 9 mm
zone of inhibition at 20 µM (Streptomyces lividans [6]): 7.5 mm
zone of inhibition at 5 µM (Streptomyces lividans [7]): 0 mm
zone of inhibition at 10 µM (Streptomyces lividans [8]): 0 mm

Source: ChEMBL document CHEMBL1151764, “Search for inhibitors of bacterial and human protein kinases among derivatives of diazepines[1,4] annelated with maleimide and indole cycles” (J Med Chem, 2008)
